# Source: publication PMC10329961 (Advances in Therapy, 2023)
# Structures can show the parent of a compound that is named as a salt.
# Key:
# [1] = system: healthy adults and patients with glaucoma; details: cited from earlier work
# [2] = system: corneal endothelial cells; type: in vivo, human; details: after instillation, days 1 and 8; none developed grade 3
# [3] = system: palpebral and bulbar conjunctivae; assay: Palpebral and bulbar conjunctival hyperemia grading by slit lamp microscope; type: in vivo, human; details: day 1, score – = 0, + = 1, 2+ = 2, 3+ = 3; for palpebral conjunctival hyperemia mean ± SD grade score: administration phase 1
# Outline: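 Conjunctival hyperemia was graded: – no or physiologic findings; + several vasodilatations; 2+ multiple or limbal vasodilatation; 3+ whole conjunctiva. Change from baseline per phase was averaged over both eyes and analysed by marginal model, n = 17–18.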
# healthy adult men = assay: Adverse events; type: in vivo, human; details: 8-day twice-daily instillation
# Outline: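 Healthy adult men, 3 × 3 crossover: three 8-day phases separated by drug-free intervals of at least 5 days. One drop of test eye drop was given in both eyes twice daily (09:00, 21:00), with morning dose only on day 8. Subjects were inpatients from day −1 to day 9. AEs and ADRs were tallied as number and percentage of subjects.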
# healthy volunteers = details: cited from earlier work; for pupil diameter after single instillation: healthy subjects, ref 37 (Lee et al.)
morphologic changes in corneal endothelial cells (grade) [2],palpebral conjunctival hyperemia mean ± SD grade score ([3]; 15 min post-instillation),palpebral conjunctival hyperemia mean ± SD grade score ([3]; 1 h post-instillation),bulbar conjunctival hyperemia mean ± SD grade score ([3]; 1 h post-instillation),SMILES,time of peak of transient conjunctival hyperemia after instillation [1] [min],subjects with ADRs (healthy adult men) [%],subjects with AEs (healthy adult men) [%],subjects with conjunctival hyperemia as ADR (healthy adult men) [%],subjects with conjunctival hyperemia as AE (healthy adult men) [%],pupil diameter after single instillation (healthy volunteers),effect on pupil (healthy volunteers; healthy volunteers)
grade 1 or 2,1.4 ± 0.6,0.9 ± 0.7,0.9 ± 0.5,"C[C@H]1CNCCCN1S(=O)(=O)c1cccc2cncc(F)c12 [ripasudil, ripasudil hydrochloride hydrate]",5 to 15,100.0,100.0,100.0,100.0,no change in pupil diameter,–
No morphologic changes,–,–,–,"Brc1c(NC2=NCCN2)ccc2nccnc12 [brimonidine, brimonidine tartrate]",–,58.8,70.6,47.1,58.8,significantly decreased,moderate miotic effect
